Bioassay records (PubChem BioAssay)
An excerpt weighted towards active compounds, which were near 2.5% of everything screened.
EP2 mod: modulators of human EP2 prostaglandin E2 receptor | P43116 | EP2-expressing cells, cAMP HTRF FRET, PGE2 co-stimulation | induction, % at 25 µM | 260,000 tested, 0.83% active | AID 940;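 active = compounds whose cAMP rise, as percent of the full-agonist control response, exceeds 60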;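 also: rat C6 glioma line stably carrying human EP2 under a CMV promoter; the protocol text gives 20 µM as final concentration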
Target sequence (P43116 whole entry, looked up): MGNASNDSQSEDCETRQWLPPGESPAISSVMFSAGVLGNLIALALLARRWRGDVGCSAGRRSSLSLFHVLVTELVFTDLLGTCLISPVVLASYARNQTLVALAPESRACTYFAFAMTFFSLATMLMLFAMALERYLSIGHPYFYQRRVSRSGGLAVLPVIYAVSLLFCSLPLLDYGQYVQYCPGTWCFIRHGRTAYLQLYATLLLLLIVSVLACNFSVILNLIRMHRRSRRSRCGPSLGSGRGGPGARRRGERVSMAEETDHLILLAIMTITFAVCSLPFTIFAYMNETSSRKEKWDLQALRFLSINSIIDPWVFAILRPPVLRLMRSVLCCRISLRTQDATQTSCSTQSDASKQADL
PfGluPho inh: PfG6PD (Plasmodium falciparum) enzyme inhibition; PfGluPho enzyme, NADPH resazurin-diaphorase fluorescence; inhibition, % at 20 µM; 350,000 tested, 0.78% active; AID 504690;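 active = inhibition reaching at least a set limit at 20 µM in the primary screen, cut at about 59% in these data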
PHOSPHO1 block: PHOSPHO1 (human) inhibition. recombinant PHOSPHO1, absorbance phosphatase assay. AID 1565. inhibition, % at 13.3 µM. 290,000 tested, 1.1% active. Q8TCT1; in the data active = inhibition above about 60%
Target sequence (Q8TCT1 whole entry, looked up): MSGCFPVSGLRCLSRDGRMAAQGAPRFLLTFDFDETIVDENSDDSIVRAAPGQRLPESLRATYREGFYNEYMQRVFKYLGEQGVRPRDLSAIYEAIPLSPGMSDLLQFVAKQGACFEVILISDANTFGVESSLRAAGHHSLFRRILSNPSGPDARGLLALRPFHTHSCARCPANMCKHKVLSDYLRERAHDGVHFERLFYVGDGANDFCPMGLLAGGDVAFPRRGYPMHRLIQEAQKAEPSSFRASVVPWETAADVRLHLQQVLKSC
Tb hexokinase: T. brucei hexokinase 1 inhibition | recombinant TbHK1, G6PDH-coupled NADH A340 | inhibition, % at 10 µM | 220,000 tested, 0.11% active;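 active = inhibition of 50% or more in the single-dose primary screen; inactive = inhibition below 50%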
PGE2 EP2 inh: blocks the human prostaglandin E2 receptor EP2 | P43116 | C6 glioma cells expressing human EP2, cAMP TR-FRET; cells stimulated with saturating PGE2 | inhibition, % at 25 µM | 260,000 tested, 0.52% active;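 active = percent inhibition above 40 after rounding to a whole number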;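 also: rat C6 glioma host cells with rolipram phosphodiesterase inhibitor present; the protocol text gives 20 µM as final concentration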
HKDC1 inhibitor: inhibitors of human hexokinase HKDC1; 340,000 tested, 0.16% active; inhibition, % at 20 µM; Q2TB90; recombinant HKDC1, G6PDH/diaphorase resazurin coupled fluorescence;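 active = inhibition above about 35% when tested at 20 µM, limit read from the data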
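Material – in-house recombinant HK5 (HKDC1) enzyme · Quantity – HKDC1 at 5 µg/mL · Buffer or medium – pH 8.0 Tris buffer with 10 mM MgCl2 · Reagent – glucose with 1 mM ATP · Dosing – single 20 µM dose · Times – reaction time 90 min, room temperature, protected from light · Technique – resorufin fluorescence at 613 nm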
PfG6PD confirm: PfG6PD inhibition, single-dose confirmed. shares compounds with PfGluPho inh. recombinant PfGluPho, NADPH-diaphorase-resazurin fluorescence. inhibition, % at 20 µM. 2,400 tested, 34% active. AID 504753;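 active = inhibition of at least 50% at 20 µM in any single replicate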
Diaphorase 10uM: counter-screen for P. falciparum G6PD inhibitors: diaphorase inhibitors, oxidizers | shares compounds with PfGluPho inh | diaphorase-coupled resazurin reduction, fluorescence, NADPH 10 uM | inhibition, % at 20 µM | 820 tested, 39% active | AID 504862;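 active = average inhibition reaching 50% or more with the compound at 20 µM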;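 also: resorufin red fluorescence formed as diaphorase reduces resazurin using NADPH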
Diaphorase 30uM: inhibits diaphorase or oxidizes, flagging false PfG6PD hits | shares compounds with PfGluPho inh | inhibition, % at 20 µM | 820 tested, 29% active | Diaphorase/resazurin coupled assay, resorufin fluorescence, 30 uM NADPH;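 active = inhibition averaging 50% or more, tested at 20 µM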
A number is an active result; – = inactive; · = not tested or not shown.

SMILES	EP2 mod	PfGluPho inh	PHOSPHO1 block	Tb hexokinase	PGE2 EP2 inh	HKDC1 inhibitor	PfG6PD confirm	others
CCOC(=O)c1c(C)n(C)c2cc(Br)c(O)c(O)c12	–	68	–	–	–	–	–
O=S(=O)(Nc1ccccc1N1CCOCC1)c1ccc(Cl)cc1	·	70.0	·	·	·	–	–
COc1cc(/C=N/N2C(C)CCCC2C)cc(OC)c1O (stereo not given)	·	84.4	–	·	·	–	–
CCCSc1nc2c([nH]1)c(=O)n(C)c(=S)n2C	·	–	·	·	·	–	·
O=C(Nc1ccc(N2CCN(C(=O)c3cccs3)CC2)cc1)c1ccccc1	–	·	·	·	–	·	·
CC(O)CN(Cc1ccc(-n2cccn2)cc1)Cc1ccc2c(c1)OCO2 (stereo not given)	–	·	·	·	–	·	·
c1ccc(OCCSc2nnc3sc4ccccc4n23)cc1	–	105.0	–	–	–	–	97.5	Diaphorase 10uM=88.2;Diaphorase 30uM=73.8
Nc1n[nH]c(-c2ccccc2)c1Cl	–	·	·	·	–	·	·
Cc1cccc(C(=O)Nc2ccc(C(=O)c3ccncc3)cc2)c1	·	64.3	·	·	·	·	–
NS(=O)(=O)c1ccc(Nc2nc(-c3ccc(O)cc3O)cs2)cc1	–	69.0	–	–	–	–	–
CCN1CCN(c2ccc(NC(=O)c3cccc(C)c3OC)cc2)CC1	–	·	·	·	–	·	·
Cc1cc(C)n(CCC(=O)NCCn2nc3c(C)cc4ccccc4n3c2=O)n1	–	·	·	·	–	·	·
O=C(CCCn1c(=O)[nH]c2ccccc2c1=O)NC1CCCCCC1	–	–	–	–	–	–	·
O=C(CN(Cc1ccco1)C(=O)c1ccccc1)Nc1ccc(Cl)c(Cl)c1	–	62.3	–	–	–	–	–
CC[C@H](Cn1ncc2ccccc2c1=O)NC(=O)Cc1ccc(F)cc1	–	·	·	·	·	·	·
CSCCOC(=O)C1=C(C)Nc2ccc(C)cc2S1	–	59.5	–	–	–	–	–
CCOc1ccc2ccccc2c1/C=N/NC(=O)CC1(C)OCCCO1	–	76.6	–	–	–	–	57.4	Diaphorase 10uM=59.5;Diaphorase 30uM=55.4
Cc1c(-c2ccccc2)n[nH]c1C(=O)Nc1cnn(Cc2ccc(F)cc2)c1	–	·	·	·	–	·	·
COc1cc(-c2nnc(-c3cccnc3)o2)ccc1OCc1ccccc1	–	·	·	·	–	·	·
Cc1ccc2nc(N/N=C/c3ccco3)cc(C)c2c1	–	64	–	–	–	–	–
Cc1ccc(CN(Cc2nc[nH]c2C)C2CC(C)(C)NC(C)(C)C2)o1	–	·	·	·	–	·	·
Cc1sc2nc(C)n(C3CCN(CC(=O)N4CCCC4)CC3)c(=O)c2c1C	–	·	·	·	–	·	·
COCCCN(C1CCN(C)CC1)S(=O)(=O)c1ccc2c(c1)NC(=O)CO2	–	·	·	·	–	·	·
CCc1ccc(Nc2n[n+](-c3ccccc3)c(-c3ccc(N(CC)CC)cc3)s2)cc1	·	–	–	·	·	–	·
CC1CCCC2(C1)NC(=S)c1c(sc3c1CCCC3)N2 (stereo not given)	–	64.3	–	–	–	–	–
SMILES	EP2 mod	PfGluPho inh	PHOSPHO1 block	Tb hexokinase	PGE2 EP2 inh	HKDC1 inhibitor	PfG6PD confirm	others
Cc1ccc(-n2nnnc2-c2ccccc2Br)cc1	·	61.6	·	·	·	–	–
CCc1ccc(C2C(C#N)=C(N)SC(N)=C2C#N)cc1	–	–	–	–	–	–	·
Cc1cc(O)c(/C=N/Nc2ccc(F)cc2)c(=O)o1	–	–	–	–	–	–	·
CC1=NN(c2nc(N)nc(/C(C#N)=C/c3ccc([N+](=O)[O-])o3)n2)C(C)(C)C1	·	69	·	·	·	–	–
Fc1ccccc1CSc1ncnc2c1ncn2C1CCCO1 (stereo not given)	·	–	·	·	·	–	·
CC(Sc1ccccc1)C(=O)N/N=C/c1ccccc1 (stereo not given)	·	77.1	·	·	·	–	–
COc1cccc(/C=N/NC(=O)c2c(C)nc3ccc(Br)cn23)c1	–	90.8	–	–	–	–	54.2	Diaphorase 10uM=–;Diaphorase 30uM=–
CCOC(=O)c1ccc(/[N+]([O-])=C/c2ccccc2)cc1	·	90.0	·	·	·	–	97.1	Diaphorase 10uM=–;Diaphorase 30uM=–
Cc1cc(=O)[nH]c2ccccc12	–	–	–	–	–	–	·
O=C(NC1CCCCC1)C1CCCN(S(=O)(=O)c2ccc(-n3cnnn3)cc2)C1 (stereo not given)	–	·	·	·	–	·	·
CCOc1ccccc1NC(=O)CSc1nnc(-c2cnccn2)n1CC	–	73.0	–	–	–	–	–
Nc1nc(-c2ccc3c(c2)NC(=O)CO3)cs1	–	–	–	–	·	–	·
CCOc1cccc(C(=O)Nc2ccc3ccccc3c2)c1	·	–	–	·	·	–	·
COc1ccc2c(c1)-c1ccccc1S(=O)(=O)N2C	–	60	–	–	–	–	–
[O-]/[N+](=C\c1ccncc1)c1ccccc1	–	74	–	–	·	–	52	Diaphorase 10uM=–;Diaphorase 30uM=–
CN1CCc2c(sc3c2c(=O)n(-c2ccccc2)c2nnc(SCc4ccccc4)n32)C1	–	60.2	–	–	–	–	–
Oc1ccc(N2CCN(c3ccnc4cc(Cl)ccc34)CC2)cc1	·	66.1	–	·	·	–	–
CCn1c(COc2ccccc2C)nnc1SCC(=O)CC(=O)Nc1ccccc1OC	–	–	–	–	–	–	·
O=C(COC(=O)C1CC1)Nc1ccccc1Sc1ccccc1	–	–	–	–	–	–	·
CCOC(=O)c1sc(=S)n(-c2ccc(C)cc2)c1N	–	67.4	–	–	–	–	–
COc1ccc(N2C=C3C(=O)C(C)(OC(=O)CCc4ccccc4)C(=O)C=C3C=C2c2ccc(C#N)cc2)cc1 (stereo not given)	–	69	–	–	–	–	–
Cc1ccc(C(=O)/C=C/C(=O)c2ccc(C)cc2)cc1	–	76	–	–	–	–	51	Diaphorase 10uM=–;Diaphorase 30uM=–
CCc1nnc(NC(=O)CCC(=O)N2CCN(Cc3cc(Cl)ccc3OC)CC2)s1	–	–	–	–	–	–	·
Cc1cc(N=NC(=O)c2ccccc2O)c2ccccc2c1O	–	64.3	69.5	–	–	–	49.1	Diaphorase 10uM=–;Diaphorase 30uM=–
O=C(OCC(O)CO)c1ccccc1Nc1ccnc2cc(Cl)ccc12 (stereo not given)	–	82	·	·	–	–	–
O=C(Nc1ccccc1SC(=O)c1ccccc1)c1ccccc1	·	63.9	·	·	·	·	–
COc1ccc(-c2cc(-c3n[nH]c(=S)n3-c3cc(OC)ccc3OC)[nH]n2)cc1	–	–	–	–	–	–	–
O=[N+]([O-])c1cc(-c2ccc(C(=S)N3CCOCC3)o2)ccc1Cl	–	69	61	–	–	–	–
CCc1ccc(NC(=O)CSc2nnc(-c3ccncc3)n2CCCN(C)C)cc1	–	·	·	·	–	·	·
O=C(c1ccccc1)N1CCN(C2CCCCCC2)CC1	–	–	–	–	–	–	·
